From ChEMBL document CHEMBL2424625, “Synthesis and structure-activity relationships of novel indazolyl glucocorticoid receptor partial agonists” (Bioorg Med Chem Lett, 2013) come the findings set out here.

Structures are written as SMILES.

Assay [1] has as its target T1, Glucocorticoid receptor (Homo sapiens, UniProt P04150).
T1 sequence (P04150 whole entry): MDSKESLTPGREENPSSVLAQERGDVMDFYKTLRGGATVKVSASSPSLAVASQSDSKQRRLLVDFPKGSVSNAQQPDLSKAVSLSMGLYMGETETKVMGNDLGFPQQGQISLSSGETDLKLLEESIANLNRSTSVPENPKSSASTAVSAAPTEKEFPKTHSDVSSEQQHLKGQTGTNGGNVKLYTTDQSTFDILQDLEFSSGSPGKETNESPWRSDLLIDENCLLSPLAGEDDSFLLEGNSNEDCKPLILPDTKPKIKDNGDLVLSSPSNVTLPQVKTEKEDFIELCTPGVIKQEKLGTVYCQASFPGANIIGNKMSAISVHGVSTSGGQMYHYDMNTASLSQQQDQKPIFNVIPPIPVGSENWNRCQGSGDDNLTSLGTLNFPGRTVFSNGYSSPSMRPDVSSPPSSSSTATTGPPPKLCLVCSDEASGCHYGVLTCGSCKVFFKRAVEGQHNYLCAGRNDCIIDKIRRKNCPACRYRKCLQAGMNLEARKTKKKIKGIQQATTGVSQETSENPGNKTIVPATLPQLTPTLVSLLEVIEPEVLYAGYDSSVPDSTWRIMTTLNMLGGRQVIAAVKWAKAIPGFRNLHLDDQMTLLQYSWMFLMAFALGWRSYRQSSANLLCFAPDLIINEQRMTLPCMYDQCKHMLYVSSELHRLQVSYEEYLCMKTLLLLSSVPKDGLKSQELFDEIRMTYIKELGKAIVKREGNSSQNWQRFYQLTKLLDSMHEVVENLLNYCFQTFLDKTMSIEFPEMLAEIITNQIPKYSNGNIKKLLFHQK
Kind of assay: Binding affinity to glucocorticoid receptor (unknown origin) by fluorescence assay.

The next assay concerns the target T2, Progesterone receptor (Homo sapiens, UniProt P06401).
T2 sequence (P06401 whole entry): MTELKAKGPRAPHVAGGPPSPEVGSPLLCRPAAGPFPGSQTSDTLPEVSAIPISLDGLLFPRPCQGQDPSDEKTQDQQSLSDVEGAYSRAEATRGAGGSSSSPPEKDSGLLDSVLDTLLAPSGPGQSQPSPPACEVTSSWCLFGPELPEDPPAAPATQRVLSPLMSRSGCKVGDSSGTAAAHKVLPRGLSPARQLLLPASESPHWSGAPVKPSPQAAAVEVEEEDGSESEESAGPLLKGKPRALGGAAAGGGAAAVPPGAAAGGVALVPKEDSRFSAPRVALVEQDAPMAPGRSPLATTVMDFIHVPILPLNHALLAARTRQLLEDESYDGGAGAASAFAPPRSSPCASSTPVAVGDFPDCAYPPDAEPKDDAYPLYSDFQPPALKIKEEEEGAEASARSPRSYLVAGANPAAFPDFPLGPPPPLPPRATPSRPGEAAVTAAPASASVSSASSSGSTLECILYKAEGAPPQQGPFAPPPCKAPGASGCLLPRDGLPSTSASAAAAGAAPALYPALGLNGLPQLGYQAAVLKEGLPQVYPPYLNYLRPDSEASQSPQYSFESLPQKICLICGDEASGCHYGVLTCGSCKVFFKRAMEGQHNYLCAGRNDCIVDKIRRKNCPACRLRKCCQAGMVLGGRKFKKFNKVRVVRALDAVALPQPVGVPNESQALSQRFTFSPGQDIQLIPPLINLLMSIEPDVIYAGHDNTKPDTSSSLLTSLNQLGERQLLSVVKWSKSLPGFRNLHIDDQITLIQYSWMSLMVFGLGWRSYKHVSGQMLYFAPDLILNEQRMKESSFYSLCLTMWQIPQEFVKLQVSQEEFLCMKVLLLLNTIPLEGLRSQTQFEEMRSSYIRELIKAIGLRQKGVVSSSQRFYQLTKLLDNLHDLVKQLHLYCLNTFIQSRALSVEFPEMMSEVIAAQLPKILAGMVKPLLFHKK
Kind of assay: Binding affinity to progesterone receptor (unknown origin) by fluorescence assay. The gist of the method: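 Fluorescence polarization competition between test compound and a fluorescently labeled ligand for binding to full-length receptor or its ligand binding domain. IC50 was fit to the signal by four-parameter logistic equation. Ki = IC50/(1 + ligand concentration/Kd) (Cheng–Prusoff).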

Assay [2] has as its target T1, Glucocorticoid receptor. Description: Transrepression activity at glucocorticoid receptor in human A549 cells assessed as inhibition of IL1beta-stimulated NFkappaB-dependent E-selectin transcription by luciferase reporter gene assay. Format: cell-based.
In assay [3] the target is T3, Glucocorticoid receptor (Homo sapiens) (UniProt P04150).
T3 sequence (whole entry): T1 sequence (P04150 whole entry)
Kind of assay: Transrepression activity at glucocorticoid receptor in human A549 cells assessed as inhibition of PMA-stimulated AP1 response element by luciferase reporter gene assay relative to dexamethasone. It is filed as cell-based. The gist of the method:
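Transrepression of AP-1 was run in A549 lung epithelial cells. […] Values are means of two or more experiments in triplicate.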

Assay [4] concerns the target T4, Mineralocorticoid receptor (Homo sapiens, UniProt P08235).
T4 sequence (P08235 whole entry): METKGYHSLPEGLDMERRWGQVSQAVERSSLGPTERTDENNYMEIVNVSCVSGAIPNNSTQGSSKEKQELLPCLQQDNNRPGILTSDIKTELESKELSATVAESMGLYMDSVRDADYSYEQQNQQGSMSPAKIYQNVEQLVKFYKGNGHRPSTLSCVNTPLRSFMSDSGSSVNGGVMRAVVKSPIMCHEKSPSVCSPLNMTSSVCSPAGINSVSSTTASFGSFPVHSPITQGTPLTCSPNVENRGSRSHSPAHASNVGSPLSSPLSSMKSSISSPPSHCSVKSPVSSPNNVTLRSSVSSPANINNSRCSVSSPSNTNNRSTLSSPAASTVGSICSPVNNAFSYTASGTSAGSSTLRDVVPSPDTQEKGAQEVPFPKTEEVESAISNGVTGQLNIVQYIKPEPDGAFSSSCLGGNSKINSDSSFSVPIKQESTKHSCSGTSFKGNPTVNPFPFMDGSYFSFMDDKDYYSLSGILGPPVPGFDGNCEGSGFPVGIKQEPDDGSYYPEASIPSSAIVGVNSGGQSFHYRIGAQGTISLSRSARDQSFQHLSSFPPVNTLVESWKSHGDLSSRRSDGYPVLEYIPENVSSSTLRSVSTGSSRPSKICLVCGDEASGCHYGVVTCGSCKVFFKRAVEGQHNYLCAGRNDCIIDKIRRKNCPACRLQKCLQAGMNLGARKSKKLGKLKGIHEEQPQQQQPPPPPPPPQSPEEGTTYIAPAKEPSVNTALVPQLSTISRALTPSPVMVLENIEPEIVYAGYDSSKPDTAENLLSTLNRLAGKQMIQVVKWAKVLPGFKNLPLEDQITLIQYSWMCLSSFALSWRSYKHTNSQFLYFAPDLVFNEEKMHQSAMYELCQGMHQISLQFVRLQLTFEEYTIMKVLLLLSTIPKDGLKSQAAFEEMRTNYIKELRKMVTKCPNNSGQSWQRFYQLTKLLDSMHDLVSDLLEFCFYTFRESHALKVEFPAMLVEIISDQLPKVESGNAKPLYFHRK
Description: Agonist activity at mineralocorticoid receptor in human A549 cells by fluorescence assay. Format: cell-based. In short, it runs like this: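 A549 cells were run in MR agonist mode with aldosterone as positive control. EC50 was reported with % maximal efficacy, as means of duplicate experiments.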

As to `CC(C)(C)NC(=O)NCC(C)(C)[C@@H](c1ccccc1)c1ccc2c(cnn2-c2ccc(F)cc2)c1`, the results for the inhibition constant (Ki) on Glucocorticoid receptor [1] and on Progesterone receptor were 5.14 nM and above 5000 nM, respectively. The EC50 on Glucocorticoid receptor [2] amounted to 58 nM. In addition, in assay [3], the Efficacy was 74%. In assay [4], the IC50 is above 5000 nM.
Take `CC(C)(CNS(=O)(=O)CC(F)(F)F)[C@@H](c1ccccc1)c1ccc2c(cnn2-c2ccc(F)cc2)c1`: the Ki on Glucocorticoid receptor [1] stood at 0.64 nM; on Progesterone receptor, 406 nM. In addition, the EC50 on Glucocorticoid receptor [2] was 7.6 nM. The Efficacy in assay [3] was found to be 74%. This compound also came in with an IC50 in assay [4] above 5000 nM.
Take `CC(C)(CNC(=O)CC(F)(F)F)[C@@H](c1ccccc1)c1ccc2c(cnn2-c2ccc(F)cc2)c1`: the Ki at Glucocorticoid receptor [1] was 0.81 nM; on Progesterone receptor it was above 5000 nM. The EC50 at Glucocorticoid receptor [2] is 6.85 nM. The Efficacy in assay [3] was determined as 91%. This compound also yielded an IC50 in assay [4] above 5000 nM.
